Measured values published in ChEMBL document CHEMBL1141338, “Cytotoxic sesquiterpene lactones from Pseudoelephantopus spicatus” (J Nat Prod, 2007).
Values after ≈ are worked out from the molar mass of the structure shown.

Columns and labels:
HepG2 = experiment: Cytotoxicity against human HepG2 cells; assay type: functional, cell-based
Method in brief: (§1)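 Panel lines are HepG2 hepatocellular carcinoma, MDA-MB-231 breast carcinoma and A-549 lung carcinoma (human); cytotoxicity evaluated alongside Hep3B and MCF-7 in the same screen.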

MDA-MB-231 = experiment: Cytotoxicity against human MDA-MB-231 cell; assay type: functional, cell-based; method in brief: as §1
A549 = experiment: Cytotoxicity against human A549 cells; assay type: functional, cell-based; method in brief: as §1
[1] = Cytotoxicity against human Hep3B cells; assay type: functional, cell-based, Hep 3B2
Method in brief: (§2)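 Human Hep3B hepatocellular carcinoma and MCF-7 breast carcinoma lines; cytotoxicity reported as IC50 in µg/mL; doxorubicin included as positive control.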

MCF7 = experiment: Cytotoxicity against human MCF7 cells; assay type: functional, cell-based; method in brief: as §2

Row | SMILES | IC50 (HepG2) [µg/mL] | IC50 (MDA-MB-231) [µg/mL] | IC50 (A549) [µg/mL] | IC50 [1] [µg/mL] | IC50 (MCF7) [µg/mL]
1 | CC(=O)OCC1=C2/C(=C\[C@@]3(C)CC[C@](O)(O3)[C@@](C)(O)C[C@@H]2O)OC1=O [PITOCARPHIN D] | > 5 | > 5 | > 5 | – | –
2 | COCC1=C2[C@@H](O)C[C@@]3(C)O[C@]2(C[C@](C)(O)CCC3=O)OC1=O [SPICATOLIDE F] | > 5 | > 5 | > 5 | 3.2 (≈ 9.81 µM) | 2.4 (≈ 7.35 µM)
3 | C/C=C(\C)C(=O)O[C@H]1C[C@](C)(O)[C@]2(O)CC[C@](C)(/C=C3/OC(=O)C(COC)=C31)O2 [SPICATOLIDE E] | > 5 | > 5 | > 5 | – | –
4 | COCC1=C2/C(=C\[C@@]3(C)CC[C@](O)(O3)[C@@](C)(O)C[C@@H]2OC(C)=O)OC1=O | > 5 | > 5 | > 5 | – | –
5 | COCC1=C2[C@@H](OC(C)=O)C[C@@]3(C)O[C@@]2(OC1=O)[C@H](O)[C@@]1(C)CC[C@]3(O)O1 [SPICATOLIDE G] | > 5 | > 5 | > 5 | 6.1 (≈ 15.9 µM) | 4.8 (≈ 12.5 µM)
6 | CC(=O)OCC1=C2[C@@H](OC(C)=O)C[C@@]3(C)O[C@]2(C[C@](C)(O)CCC3=O)OC1=O [SPICATOLIDE A] | > 5 | > 5 | > 5 | – | –
7 | COc1cccc2c1C(=O)c1c(O)c3c(c(O)c1C2=O)C[C@@](O)(C(=O)CO)C[C@@H]3O[C@H]1C[C@H](N)[C@H](O)[C@H](C)O1 [DOXORUBICIN] | – | – | – | 0.06 (≈ 0.11 µM) | –
8 | COCC1=C2/C(=C\[C@@]3(C)CC[C@](O)(O3)[C@@](C)(O)C[C@@H]2O)OC1=O [SPICATOLIDES D] | > 5 | > 5 | > 5 | 4.8 (≈ 14.7 µM) | 5.1 (≈ 15.6 µM)
9 | COCC1=C2[C@@H](OC(C)=O)C[C@@](C)(OC(C)=O)[C@@]3(O)CC[C@@](C)(O)[C@H](OC(C)=O)[C@@]23OC1=O | > 5 | > 5 | > 5 | – | –
10 | C=C1CC[C@@H]2[C@H](OC(=O)[C@H]2C)[C@H]2[C@H](C)OC(=O)C[C@@H]12 [SPICATOLIDE H] | > 5 | > 5 | > 5 | – | –
